# Measurements: publication PMC6912599 (European journal of medicinal chemistry, 2018)
# Where two headings read alike, the source gives them in different places.
# What was measured:
# [1] = molecular target: α1L264Tβ3γ2L receptors (Homo sapiens, UniProt P14867+P28472, L291T); assay: Direct activation of spontaneously gating α1L264Tβ3γ2L receptors in oocytes; type: cell-based
# [2] = molecular target: T1, α1β3 GABAAR (Homo sapiens, UniProt P14867+P28472); assay: Voltage clamp electrophysiology of α1β3 GABAAR expressed in Xenopus oocytes; type: cell-based
# T1 sequence (P14867 28-456): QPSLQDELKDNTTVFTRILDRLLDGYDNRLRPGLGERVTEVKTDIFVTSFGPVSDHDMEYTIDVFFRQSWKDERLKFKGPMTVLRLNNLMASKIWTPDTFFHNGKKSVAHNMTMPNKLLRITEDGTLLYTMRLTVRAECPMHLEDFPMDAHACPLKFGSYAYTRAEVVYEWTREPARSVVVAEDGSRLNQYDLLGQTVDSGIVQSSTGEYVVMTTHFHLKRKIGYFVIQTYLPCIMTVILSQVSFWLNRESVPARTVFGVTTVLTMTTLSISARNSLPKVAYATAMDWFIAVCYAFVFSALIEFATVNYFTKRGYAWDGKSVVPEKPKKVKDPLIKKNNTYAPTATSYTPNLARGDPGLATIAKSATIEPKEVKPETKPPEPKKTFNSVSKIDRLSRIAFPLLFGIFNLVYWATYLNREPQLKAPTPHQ
# T1 sequence (P28472 26-473): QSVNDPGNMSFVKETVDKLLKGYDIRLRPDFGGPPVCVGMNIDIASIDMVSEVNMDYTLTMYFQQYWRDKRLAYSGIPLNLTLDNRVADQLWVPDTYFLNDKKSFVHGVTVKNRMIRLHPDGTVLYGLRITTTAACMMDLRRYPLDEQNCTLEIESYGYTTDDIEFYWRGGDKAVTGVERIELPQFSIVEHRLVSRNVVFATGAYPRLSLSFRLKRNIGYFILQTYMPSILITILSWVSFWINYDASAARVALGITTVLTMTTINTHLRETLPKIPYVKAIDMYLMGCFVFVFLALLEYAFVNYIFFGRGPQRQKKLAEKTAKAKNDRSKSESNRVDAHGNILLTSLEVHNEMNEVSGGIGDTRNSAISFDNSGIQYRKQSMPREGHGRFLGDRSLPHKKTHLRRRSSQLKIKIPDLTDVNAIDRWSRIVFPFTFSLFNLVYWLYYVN
# [3] = molecular target: T2, α1β3γ2L GABAAR (Homo sapiens, UniProt P14867+P28472); assay: Voltage clamp electrophysiology of α1β3γ2L GABAAR expressed in Xenopus oocytes; type: cell-based; conditions: for enhancement of EC5 GABA-activated currents: 10 μM compound; for enhancement of EC5 GABA-activated currents / potentiation of EC5 GABA-activated chloride currents (up to): EC5 GABA (4 μM); for potentiation of EC5 GABA-activated chloride currents (up to): maximum concentration tested 100 μM
# Target sequence in this assay (P18507 40-475 partner, one chain of several): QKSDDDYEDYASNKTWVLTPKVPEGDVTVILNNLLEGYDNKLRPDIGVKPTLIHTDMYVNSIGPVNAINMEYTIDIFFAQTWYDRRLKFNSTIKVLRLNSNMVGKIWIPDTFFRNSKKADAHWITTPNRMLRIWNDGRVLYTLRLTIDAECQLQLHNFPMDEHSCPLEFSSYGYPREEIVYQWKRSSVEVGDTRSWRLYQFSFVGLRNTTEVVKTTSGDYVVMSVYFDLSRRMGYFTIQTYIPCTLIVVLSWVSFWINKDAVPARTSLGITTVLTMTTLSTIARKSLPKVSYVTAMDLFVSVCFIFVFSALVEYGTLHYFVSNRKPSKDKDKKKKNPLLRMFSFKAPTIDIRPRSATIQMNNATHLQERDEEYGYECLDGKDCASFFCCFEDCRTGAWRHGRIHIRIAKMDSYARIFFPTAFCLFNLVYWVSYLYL
# [4] = molecular target: α1Q242Wβ3γ2L receptors (Homo sapiens, UniProt P14867+P28472, Q269W); assay: Electrophysiology of steroid site mutant α1Q242Wβ3γ2L receptors in oocytes; type: cell-based; conditions: 10 μM steroid; EC5 GABA
# Outline: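 Female Xenopus laevis stage V oocytes were injected with up to 10 ng of α1Q242W, β3 and γ2L mRNA (1:1:3) and held ≥24 h. Two-electrode voltage clamp was run at −50 mV and 20–22°C, with ND96 (pH 7.4) superfusion at 2–3 mL/min.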
# [5] = molecular target: T1, α1β3 GABAAR; assay: Modulation of 2 nM [3H]muscimol binding to α1β3 GABAAR
# [6] = test system: tadpoles; assay: Loss of righting reflexes; type: in vivo, tadpole
# [7] = molecular target: T2, α1β3γ2L GABAAR; assay: Modulation of 2 nM [3H]muscimol binding to α1β3γ2L GABAAR
# Target sequence in this assay (P18507 40-475, one chain of several, further chain): as the sequence (P18507 40-475 partner, one chain of several) above
# [8] = molecular target: T1, α1β3 GABAAR; assay: Inhibition of [3H]21-pTFDBzox-AP photolabeling of purified α1β3 GABAAR; type: binding; conditions: for inhibition of photolabeling at high concentrations: same extent as 30 μM allopregnanolone
# [9] = molecular target: α1β3γ2 GABAAR (Homo sapiens, UniProt P14867+P28472); assay: Inhibition of [3H]21-pTFDBzox-AP photolabeling of purified α1β3γ2 GABAAR; type: binding; conditions: 30 μM; 0.8 μM [3H]21-pTFDBzox-AP
# [10] = test system: tadpoles; conditions: read-out: published anesthetic EC50s; tadpole LoRR; cited from earlier work
# Chain of α1L264Tβ3γ2L receptors (P18507 40-475, one chain of several): as the sequence (P18507 40-475 partner, one chain of several) above
# Chain of α1L264Tβ3γ2L receptors (P14867 28-456 L291T, one chain of several): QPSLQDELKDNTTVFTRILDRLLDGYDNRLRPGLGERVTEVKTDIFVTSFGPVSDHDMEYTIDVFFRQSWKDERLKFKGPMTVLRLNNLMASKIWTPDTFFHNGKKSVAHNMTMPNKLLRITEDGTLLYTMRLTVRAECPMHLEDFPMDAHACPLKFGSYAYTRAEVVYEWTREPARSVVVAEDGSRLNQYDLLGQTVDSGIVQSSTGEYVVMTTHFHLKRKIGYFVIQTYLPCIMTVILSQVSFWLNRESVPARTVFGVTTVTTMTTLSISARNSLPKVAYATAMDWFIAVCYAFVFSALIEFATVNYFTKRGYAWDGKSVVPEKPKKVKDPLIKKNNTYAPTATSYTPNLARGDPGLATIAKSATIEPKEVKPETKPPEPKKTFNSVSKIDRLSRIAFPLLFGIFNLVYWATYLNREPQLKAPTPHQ
# Chain of α1Q242Wβ3γ2L receptors (P14867 28-456 Q269W, one chain of several): as the sequence (P14867 28-456 L291T, one chain of several) above, with Q242W, T264L counted along it
# Chain of α1Q242Wβ3γ2L receptors (P18507 40-475 partner, one chain of several): as the sequence (P18507 40-475 partner, one chain of several) above
# Chain of α1β3γ2 GABAAR (P18507 40-475 partner, one chain of several): as above
compound,measurement,setting,value
21-[4-(3-(Trifluoromethyl)-3H-diazirin-3-yl)benzoxy]allopregnanolone [21-pTFDBzox-AP],current elicited as % of the maximal GABA response,"[1]; 2 μM, no GABA",approximately 21%
same,direct increase of inward current in the absence of GABA,"[1]; 2 μM, no GABA",about 50%
same,enhancement of EC10 GABA-activated currents,"[2]; 10 μM compound, EC10 GABA (1 μM)",2.1± 0.4 fold
same,fitted maximal enhancement ratio,"[2]; EC10 GABA, Hill slope constrained to 1.7",2.1 ± 0.4
same,effect on GABA EC50,[3]; 5 μM,did not reduce the GABA EC50
same,enhancement of EC5 GABA-activated currents,[3],2.6 ± 0.3 fold
same,fitted maximal enhancement ratio,"[3]; EC5 GABA, Hill slope constrained to 1.7",2.6 ± 0.3
same,positive modulation in α1Q242W mutant receptors,[4],eliminated positive modulation
same,Hill coefficient nH of [3H]muscimol binding enhancement,[5]; detergent/lipid micelles,1.45 ± 0.51
same,maximal enhancement of [3H]muscimol binding,[5]; detergent/lipid micelles,172 ± 6%
same,Hill coefficient nH of [3H]muscimol binding enhancement,[5]; membranes,1.71 ± 0.10
same,maximal enhancement of [3H]muscimol binding,[5]; membranes,271 ± 7%
same,antagonism of alphaxalone's anesthetic action,[6]; 2.5 or 10 μM 21-pTFDBzox-AP,no significant antagonism
same,Loss of righting reflexes (LoRR),"[6]; tadpoles exposed to 1, 2, 3 and 10 μM",No LoRR
same,Hill coefficient nH of [3H]muscimol binding enhancement,[7]; detergent/lipid micelles,1.15 ± 0.36
same,maximal enhancement of [3H]muscimol binding,[7]; detergent/lipid micelles,135 ± 1%
same,Hill coefficient nH of [3H]muscimol binding enhancement,[7]; membranes,1.09 ± 0.22
same,maximal enhancement of [3H]muscimol binding,[7]; membranes,199 ± 30%
"CC(=O)[C@H]1CC[C@H]2[C@@H]3CC4(N=N4)[C@H]4C[C@H](O)CC[C@]4(C)[C@H]3C(=O)C[C@]12C [6-azi-OAP, 6-Azi-3α-hydroxy-5α-pregnane-11,20-dione]",effect on GABA dose-response curves compared with α1β3γ2L,"[2]; 15 μM, not shown",similar
same,decrease of GABA EC50,[3]; 15 μM 6-azi-OAP,approximately 3 fold
same,potentiation of EC5 GABA-activated chloride currents (up to),[3],10.1 ± 0.67 fold
same,Hill coefficient nH of [3H]muscimol binding enhancement,[7]; α1β3γ2 GABAARs,1.3 ± 0.15
same,efficacy of modulation of [3H]muscimol binding,[7]; α1β3γ2 GABAARs,330 ± 9%
"CC(=O)[C@H]1CC[C@H]2[C@@H]3CC4(N=N4)[C@@H]4C[C@H](O)CC[C@]4(C)[C@H]3C(=O)C[C@]12C [6-azi-OP, 6-Azi-3α-hydroxy-5β-pregnane-11,20-dione]",potentiation of EC5 GABA-activated chloride currents (up to),[3],8.0 ± 1.4 fold
same,Hill coefficient nH of [3H]muscimol binding enhancement,[7]; α1β3γ2 GABAARs,1.6 ± 0.1
same,efficacy of modulation of [3H]muscimol binding,[7]; α1β3γ2 GABAARs,241 ± 3%
C=CC[C@@]1(c2cccc(C3(C(F)(F)F)N=N3)c2)C(=O)NC(=O)N(C)C1=O [R-mTFD-MPAB],inhibition of photolabeling,[8]; 60 μM,no inhibition
"C[C@]12CC[C@@H](O)C[C@@H]1CC[C@@H]1[C@@H]2CC[C@]2(C)[C@@H](C(=O)CO)CC[C@@H]12 [THDOC, 5α-pregnan-3α, 21-diol-20-one, reference compound]",enhancement of EC5 GABA-activated currents,[3],16 ± 2.1 fold
same,positive modulation in α1Q242W mutant receptors,[4],eliminated positive modulation
same,inhibition of photolabeling at high concentrations,[8],60%
"CC(=O)[C@H]1CC[C@H]2[C@@H]3CC[C@H]4C[C@H](O)CC[C@]4(C)[C@H]3CC[C@]12C [allopregnanolone, 5α-pregnan-3α-ol-20-one]",reduction of β subunit photolabeling,"[8]; 30 μM, 0.8 μM [3H]21-pTFDBzox-AP",60%
same,reduction of β subunit photolabeling,[9],70%
"CC(=O)[C@H]1CC[C@H]2[C@@H]3CC[C@H]4C[C@H](O)CC[C@]4(C)[C@H]3C(=O)C[C@]12C [alphaxalone, 5α-pregnan-3α-ol-11,20-dione, reference compound]",EC50,"[6]; read-out: anesthetic EC50 (LoRR), alphaxalone alone, 60 minutes equilibration",1400 ± 300 nM
same,EC50,"[6]; read-out: anesthetic EC50 of alphaxalone, in constant presence of […] 21-pTFDBzox-AP",920 ± 300 nM
same,EC50,[10],1000 to 2000 nM
CCOC(=O)c1cncn1[C@H](C)c1ccccc1 [etomidate],inhibition of photolabeling,[8]; 1 mM,no inhibition
"CC(=O)[C@H]1CC[C@H]2[C@@H]3CC[C@@H]4C[C@H](O)CC[C@]4(C)[C@H]3CC[C@]12C [pregnanolone, 5β-pregnan-3α-ol-20-one]",IC50,[8],700 nM
same,inhibition of photolabeling at high concentrations,[8],60%
Picrotoxin [reference compound],outward currents as % of maximal GABA-induced inward currents,[1]; 2 mM,about 40%
pregnenolone sulfate,inhibition of photolabeling,[8]; 100 μM,no inhibition
